Tests used:
[1] = system: MCF7; assay: Resistance index, ratio of IC50 for human MCF7 cells over-expressing CYP1B1 to IC50 for human MCF7 cells; assay type: functional
[2] = system: MCF7; assay: Cytotoxicity against human MCF7 cells after 48 hrs by MTT assay; assay type: functional, cell-based; settings: MCF7, 48 h
How it was run: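 MCF-7 cells grown in RPMI-1640 with 10% FBS at 37 °C, 5% CO2 and subcultured every 3 days at 1:5. Standard MTT assay with a 48 h exposure to freshly prepared docetaxel. Five concentrations per plate, four replicate wells each, three replicate plates. Viability is percent surviving cells relative to control. IC50 is the average of three parallel experiments.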

[3] = system: MCF7; assay: Cytotoxicity against human MCF7 cells over-expressing CYP1B1 after 48 hrs by MTT assay; assay type: functional, cell-based; settings: MCF7, 48 h
How it was run: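 CYP1B1-expressing MCF-7 (MCF-7/1B1) made by exposing parental cells to 10 nM TCDD for 96 h, with daily renewal of medium containing fresh 10 nM TCDD. Standard MTT assay, 48 h exposure to docetaxel alone or combined with a CYP1B1 inhibitor (5 or 10 μM). Wells with inhibitor alone (10 μM) served as negative control. Five concentrations, four replicate wells each, three plates.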

## CC(=O)O[C@@]12CO[C@@H]1C[C@H](O)[C@@]1(C)C(=O)[C@H](O)C3=C(C)[C@@H](OC(=O)[C@H](O)[C@@H](NC(=O)OC(C)(C)C)c4ccccc4)C[C@@](O)([C@@H](OC(=O)c4ccccc4)[C@H]21)C3(C)C.O.O.O [DOCETAXEL]
[1]
  Ratio IC50: 5
[2]
  IC50: 27.6 µM
[3]
  IC50: 140 µM

— ChEMBL document CHEMBL3421595, “Design and Synthesis of New α-Naphthoflavones as Cytochrome P450 (CYP) 1B1 Inhibitors To Overcome Docetaxel-Resistance Associated with CYP1B1 Overexpression” (J Med Chem, 2015)
